# Assay results: ChEMBL document CHEMBL1158730, “Sesquiterpenoids from Pulicaria canariensis and their cytotoxic activities” (J Nat Prod, 2005)
# Activity calls are given as the source filed them. The rule behind the calls is not given here.
# What was measured:
# Format in all cases: functional, cell-based
# [1] = test system: HL-60; test: Cytotoxicity against human HL60 cells by MTT assay
# Procedure, shortened: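 HL-60 cells grown in suspension in RPMI-1640 with 10% heat-inactivated FBS, penicillin 100 units/mL and streptomycin 100 μg/mL, at 37 °C in humidified 95% air/5% CO2. Density kept below 1 × 10^6 cells/mL. Viability read by MTT; IC50 (μM) given as mean ± spread.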
# [2] = test system: HL-60; test: Induction of apoptosis in human HL60 cells assessed as activation of caspase 3 after 12 hrs
# Procedure, shortened: (§1)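 HL-60 cells exposed to increasing concentrations for 12 h, then harvested. Cytosolic or total lysates assayed with colorimetric substrates, DEVD-pNA for caspase-3 and IETD-pNA for caspase-8. Activity expressed as x-fold over untreated control. A representative experiment run in duplicate.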
# [3] = test system: HL-60; test: Induction of apoptosis in human HL60 cells assessed as accumulation […] at 30 uM after 12 hrs by flow cytometry
# Procedure, shortened: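 HL-60 cells incubated at 30 μM for 12 h. DNA content analysed by flow cytometry to follow the diploid-to-hypodiploid shift and the cell-cycle phase distribution.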
# [4] = test system: HL-60; test: Induction of apoptosis in human HL60 cells assessed as nuclear chromatin condensation by Hoechst 33258 based fluorescent microscopy
# Procedure, shortened: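 HL-60 cells cultured 12 h without or with the indicated doses, then stained with Hoechst 33258. Condensed/fragmented chromatin scored by fluorescence microscopy as the percentage of apoptotic cells. Etoposide 10 μM as positive control. Points are the average (±SE) of triplicates from a representative experiment.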
# [5] = test system: HL-60; test: Induction of apoptosis in human HL60 cells assessed as activation of caspase 8 at after 12 hrs; procedure, shortened: as §1
# [6] = test system: HL-60; test: Induction of apoptosis in human HL60 cells assessed as cleavage of PARP-1 after 12 hrs by Western blot analysis
# Procedure, shortened: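 HL-60 cells treated for 12 h at the indicated concentrations. Total lysates immunoblotted with a PARP-1 monoclonal antibody that detects the native 116 kDa and cleaved 85 kDa forms. Etoposide 10 μM served as positive control.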
SMILES,IC50 [1] [µM],other results
CC(=O)OC/C1=C/CC[C@@]2(C)O[C@@H]2[C@@H](OC(C)=O)[C@@H](C(C)C)[C@H](OC(C)=O)C1,298,
CC(=O)O[C@@H]1/C=C(\C)CC[C@H]2O[C@@]2(C=O)C[C@@H](OC(C)=O)[C@@H]1C(C)C [PULICANARAL A],115,
CC(=O)O[C@H]1[C@@H](C(C)C)[C@H](OC(C)=O)C[C@]2(C=O)O[C@@H]2CC[C@@]2(C)O[C@@H]12 [PULICANARAL B],264,
C=C1CC[C@@H](C(C)C)[C@H]2[C@@H]1CC[C@@H]2C(=O)CO [PULIOPLOPANONE A],242,
C=C1CC/C=C(/COC(C)=O)C[C@@H](OC(C)=O)[C@H](C(C)C)[C@H](OC(C)=O)C1=O [TRIACETOXY PULICANONE],20,Activity [2]: Active; Activity [3]: Active; Activity [4]: Dose-dependent effect; Activity [5]: Active; Activity [6]: Active
